{
  "source": "ChEMBL document CHEMBL1240439",
  "about": "“Synthesis and docking studies of novel benzopyran-2-ones with anticancer activity” (2010)",
  "type_in_all_cases": "functional",
  "key": {"SF-295": {"test_system": "SF-295", "test": "Cytotoxicity against human SF295 cells assessed as cell growth at 10 uM after 48 hrs by sulforhodamine B assay", "conditions": "SF-295, 48 h, read-out: Activity"}, "RPMI-8226": {"test_system": "RPMI-8226", "test": "Cytotoxicity against human RPMI8226 cells assessed as cell growth at 10 uM after 48 hrs by sulforhodamine B assay", "conditions": "RPMI-8226, 48 h, read-out: Activity"}, "K562": {"test_system": "K562", "test": "Cytotoxicity against human K562 cells assessed as cell growth at 10 uM after 48 hrs by sulforhodamine B assay", "conditions": "K562, 48 h, read-out: Activity"}, "HT-29": {"test_system": "HT-29", "test": "Cytotoxicity against human HT-29 cells assessed as cell growth at 10 uM after 48 hrs by sulforhodamine B assay", "conditions": "HT-29, 48 h, read-out: Activity"}, "PC-3": {"test_system": "PC-3", "test": "Cytotoxicity against human PC3 cells assessed as cell growth at 10 uM after 48 hrs by sulforhodamine B assay", "conditions": "PC-3, 48 h, read-out: Activity"}, "UACC-62": {"test_system": "UACC-62", "test": "Cytotoxicity against human UACC62 cells assessed as cell growth at 10 uM after 48 hrs by sulforhodamine B assay", "conditions": "UACC-62, 48 h, read-out: Activity"}, "SR": {"test_system": "SR", "test": "Cytotoxicity against human SR cells assessed as cell growth at 10 uM after 48 hrs by sulforhodamine B assay", "conditions": "read-out: Activity"}, "OVCAR-4 [1]": {"test_system": "OVCAR-4", "test": "Cytotoxicity against human OVCAR4 cells assessed as cell growth at 10 uM after 48 hrs by sulforhodamine B assay", "conditions": "OVCAR-4, 48 h, read-out: Activity"}, "T47D": {"test_system": "T47D", "test": "Cytotoxicity against human T47D cells assessed as cell growth at 10 uM after 48 hrs by sulforhodamine B assay", "conditions": "read-out: Activity"}, "HOP-62": {"test_system": "HOP-62", "test": "Cytotoxicity against human HOP62 cells assessed as cell growth at 10 uM after 48 hrs by sulforhodamine B assay", "conditions": "HOP-62, 48 h, read-out: Activity"}, "NCI-H322M": {"test_system": "NCI-H322M", "test": "Cytotoxicity against human NCI-H322M cells assessed as cell growth at 10 uM after 48 hrs by sulforhodamine B assay", "conditions": "read-out: Activity"}, "NCI-H460": {"test_system": "NCI-H460", "test": "Cytotoxicity against human NCI-H460 cells assessed as cell growth at 10 uM after 48 hrs by sulforhodamine B assay", "conditions": "NCI-H460, 48 h, read-out: Activity"}, "NCI-H226": {"test_system": "NCI-H226", "test": "Cytotoxicity against human NCI-H226 cells assessed as cell growth at 10 uM after 48 hrs by sulforhodamine B assay", "conditions": "NCI-H226, 48 h, read-out: Activity"}, "HCT-116": {"test_system": "HCT-116", "test": "Cytotoxicity against human HCT116 cells assessed as cell growth at 10 uM after 48 hrs by sulforhodamine B assay", "conditions": "HCT-116, 48 h, read-out: Activity"}, "HCT-15": {"test_system": "HCT-15", "test": "Cytotoxicity against human HCT15 cells assessed as cell growth at 10 uM after 48 hrs by sulforhodamine B assay", "conditions": "HCT-15, 48 h, read-out: Activity"}, "SW-620": {"test_system": "SW-620", "test": "Cytotoxicity against human SW620 cells assessed as cell growth at 10 uM after 48 hrs by sulforhodamine B assay", "conditions": "SW-620, 48 h, read-out: Activity"}, "MCF7": {"test_system": "MCF7", "test": "Cytotoxicity against human MCF7 cells assessed as cell growth at 10 uM after 48 hrs by sulforhodamine B assay", "conditions": "MCF7, 48 h, read-out: Activity"}, "[2]": {"test": "Cytotoxicity against human Hs 578T cells assessed as cell growth at 10 uM after 48 hrs by sulforhodamine B assay", "conditions": "read-out: Activity"}, "IGROV-1": {"test_system": "IGROV-1", "test": "Cytotoxicity against human IGROV1 cells assessed as cell growth at 10 uM after 48 hrs by sulforhodamine B assay", "conditions": "IGROV-1, 48 h, read-out: Activity"}, "OVCAR-8": {"test_system": "OVCAR-8", "test": "Cytotoxicity against human OVCAR8 cells assessed as cell growth at 10 uM after 48 hrs by sulforhodamine B assay", "conditions": "OVCAR-8, 48 h, read-out: Activity"}, "786-0": {"test_system": "786-0", "test": "Cytotoxicity against human 786-0 cells assessed as cell growth at 10 uM after 48 hrs by sulforhodamine B assay", "conditions": "786-0, 48 h, read-out: Activity"}, "A498": {"test_system": "A498", "test": "Cytotoxicity against human A498 cells assessed as cell growth at 10 uM after 48 hrs by sulforhodamine B assay", "conditions": "A498, 48 h"}, "LOX IMVI": {"test_system": "LOX IMVI", "test": "Cytotoxicity against human LOXIMVI cells assessed as cell growth at 10 uM after 48 hrs by sulforhodamine B assay", "conditions": "read-out: Activity"}, "SK-MEL-28": {"test_system": "SK-MEL-28", "test": "Cytotoxicity against human SK-MEL-28 cells assessed as cell growth at 10 uM after 48 hrs by sulforhodamine B assay", "conditions": "SK-MEL-28, 48 h, read-out: Activity"}, "SK-MEL-5": {"test_system": "SK-MEL-5", "test": "Cytotoxicity against human SK-MEL-5 cells assessed as cell growth at 10 uM after 48 hrs by sulforhodamine B assay", "conditions": "SK-MEL-5, 48 h, read-out: Activity"}, "UACC-257": {"test_system": "UACC-257", "test": "Cytotoxicity against human UACC257 cells assessed as cell growth at 10 uM after 48 hrs by sulforhodamine B assay", "conditions": "UACC-257, 48 h, read-out: Activity"}, "DU-145": {"test_system": "DU-145", "test": "Cytotoxicity against human DU145 cells assessed as cell growth at 10 uM after 48 hrs by sulforhodamine B assay", "conditions": "DU-145, 48 h, read-out: Activity"}, "SF-539": {"test_system": "SF-539", "test": "Cytotoxicity against human SF539 cells assessed as cell growth at 10 uM after 48 hrs by sulforhodamine B assay", "conditions": "SF-539, 48 h, read-out: Activity"}, "[3]": {"test": "Cytotoxicity against human colon cancer cells after 48 hrs by sulforhodamine B assay", "conditions": "Cancer cell lines", "how_it_was_run": "(§1)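 Cells plated at 5000–40,000/well according to doubling time, then held 24 h at 37 °C, 5% CO2, with time-zero plates TCA-fixed. DMSO stocks (400× top concentration) were diluted in medium containing 50 μg/ml gentamycin, giving five 10-fold or ½-log concentrations. After 48 h, adherent cells were fixed in 10% TCA and suspension cells in 16% TCA (final), stained with 0.4% SRB, read at 515 nm. GI50, TGI and LC50 were calculated per cell line.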"}, "[4]": {"test": "Cytotoxicity against human CNS cancer cells after 48 hrs by sulforhodamine B assay", "conditions": "Cancer cell lines", "how_it_was_run": "(§2)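 Cells were plated at 5000–40,000/well according to doubling time and preincubated 24 h at 37 °C, 5% CO2. Time-zero plates were TCA-fixed. DMSO stocks were diluted in medium with gentamycin to five concentrations (10-fold or ½ log series) plus control, then incubated 48 h. Adherent cells were fixed with cold TCA (suspension cells with 16% final), stained with SRB, and read at 515 nm. GI50, TGI and LC50 were calculated per line.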"}, "[5]": {"test": "Cytotoxicity against human ovarian cancer cells after 48 hrs by sulforhodamine B assay", "conditions": "Cancer cell lines", "how_it_was_run": "as §1"}, "CCRF-CEM": {"test_system": "CCRF-CEM", "test": "Cytotoxicity against human CCRF-CEM cells after 48 hrs by sulforhodamine B assay", "how_it_was_run": "as §2"}, "OVCAR-4 [6]": {"test_system": "OVCAR-4", "test": "Cytotoxicity against human OVCAR4 cells after 48 hrs by sulforhodamine B assay", "conditions": "OVCAR-4, 48 h", "how_it_was_run": "as §2"}, "[7]": {"conditions": "read-out: LC50 (the source's name)"}},
  "data": [
    {"smiles": "Cc1cc(=O)n(C(=O)COc2ccc3c(-c4ccccc4)cc(=O)oc3c2C)[nH]1", "values": [
      {"measurement": "growth at 10 µM", "setting": "SF-295", "result": -77.2, "unit": "%"},
      {"measurement": "growth at 10 µM", "setting": "RPMI-8226", "result": -18.2, "unit": "%"},
      {"measurement": "growth at 10 µM", "setting": "K562", "result": -24.1, "unit": "%"},
      {"measurement": "growth at 10 µM", "setting": "HT-29", "result": -44.2, "unit": "%"},
      {"measurement": "growth at 10 µM", "setting": "PC-3", "result": -93, "unit": "%"},
      {"measurement": "growth at 10 µM", "setting": "UACC-62", "result": -27.3, "unit": "%"},
      {"measurement": "growth at 10 µM", "setting": "SR", "result": 18.5, "unit": "%"},
      {"measurement": "growth at 10 µM", "setting": "OVCAR-4 [1]", "result": -42.9, "unit": "%"},
      {"measurement": "growth at 10 µM", "setting": "T47D", "result": -1.54, "unit": "%"},
      {"measurement": "growth at 10 µM", "setting": "HOP-62", "result": -18.6, "unit": "%"},
      {"measurement": "growth at 10 µM", "setting": "NCI-H322M", "result": -24.7, "unit": "%"},
      {"measurement": "growth at 10 µM", "setting": "NCI-H460", "result": 10.9, "unit": "%"},
      {"measurement": "growth at 10 µM", "setting": "NCI-H226", "result": 0.36, "unit": "%"},
      {"measurement": "growth at 10 µM", "setting": "HCT-116", "result": -65.9, "unit": "%"},
      {"measurement": "growth at 10 µM", "setting": "HCT-15", "result": 38.3, "unit": "%"},
      {"measurement": "growth at 10 µM", "setting": "SW-620", "result": -65.9, "unit": "%"},
      {"measurement": "growth at 10 µM", "setting": "MCF7", "result": -14.4, "unit": "%"},
      {"measurement": "growth at 10 µM", "setting": "[2]", "result": -4.17, "unit": "%"},
      {"measurement": "growth at 10 µM", "setting": "IGROV-1", "result": -17.5, "unit": "%"},
      {"measurement": "growth at 10 µM", "setting": "OVCAR-8", "result": -30.5, "unit": "%"},
      {"measurement": "growth at 10 µM", "setting": "786-0", "result": -58.8, "unit": "%"},
      {"measurement": "TGI", "setting": "A498", "result": 3.76, "unit": "µM"},
      {"measurement": "growth at 10 µM", "setting": "A498; read-out: Activity", "result": -3.79, "unit": "%"},
      {"measurement": "growth at 10 µM", "setting": "LOX IMVI", "result": -61.8, "unit": "%"},
      {"measurement": "growth at 10 µM", "setting": "SK-MEL-28", "result": -47.2, "unit": "%"},
      {"measurement": "growth at 10 µM", "setting": "SK-MEL-5", "result": -31.5, "unit": "%"},
      {"measurement": "growth at 10 µM", "setting": "UACC-257", "result": 6.57, "unit": "%"},
      {"measurement": "growth at 10 µM", "setting": "DU-145", "result": -56.3, "unit": "%"},
      {"measurement": "growth at 10 µM", "setting": "SF-539", "result": -78.2, "unit": "%"},
      {"measurement": "GI50", "setting": "[3]", "result": 8.98, "unit": "µM"},
      {"measurement": "TGI", "setting": "[3]", "result": 32.6, "unit": "µM"},
      {"measurement": "CC50", "setting": "[3]; [7]", "result": 64.5, "unit": "µM"},
      {"measurement": "GI50", "setting": "[4]", "result": 2.58, "unit": "µM"},
      {"measurement": "TGI", "setting": "[4]", "result": 8.85, "unit": "µM"},
      {"measurement": "CC50", "setting": "[4]; [7]", "result": 27.7, "unit": "µM"},
      {"measurement": "GI50", "setting": "[5]", "result": 8.53, "unit": "µM"},
      {"measurement": "TGI", "setting": "[5]", "result": 28.7, "unit": "µM"},
      {"measurement": "CC50", "setting": "[5]; [7]", "result": 52, "unit": "µM"},
      {"measurement": "GI50", "setting": "CCRF-CEM", "result": "< 0.04", "unit": "µM"},
      {"measurement": "TGI", "setting": "CCRF-CEM", "result": 0.57, "unit": "µM"},
      {"measurement": "GI50", "setting": "OVCAR-4 [6]", "result": 1.95, "unit": "µM"},
      {"measurement": "TGI", "setting": "OVCAR-4 [6]", "result": 4.73, "unit": "µM"}
    ]}
  ]
}
